The record followed here is ChEMBL document CHEMBL1123026, “Preparation and antiarthritic and analgesic activity of 4,5-diaryl-2-(substituted thio)-1H-imidazoles and their sulfoxides and sulfones” (1985).

Molecules are shown by their SMILES.

What all share (format): functional
Test [1] has as its system Mus musculus. Put plainly: Effective dose by mouse phenyl-p-benzoquinone writhing (PQW)assay after peroral administration; activity value ranges from (0.48-1.53). To be noted: po. Background: Writhing tests count abdominal constrictions after an irritant is injected.
The test system of test [2] is Rattus norvegicus. The test is described as follows: Effective dose determined against rat adjuvant arthritis after peroral administration. To be noted: po. The gist of the method: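 Male Lewis rats (130-150 g) given 0.1 mL Mycobacterium butyricum adjuvant (5 mg/mL in mineral oil) s.c. into the right hind paw; arthritis developed for 2 weeks. Groups of 10 matched for severity were dosed orally by gavage in PVA-acacia vehicle (10 mL/kg) for 7 days. Uninjected left paw volume was measured the day after the last dose. Percent decrease was calculated vs arthritic and nonarthritic controls. ED50 was read from a visually fitted semilog dose-response line.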

In test [3] the test system is Mus musculus. Put plainly: Effective dose by mouse phenyl-p-benzoquinone writhing (PQW)assay after peroral administration; activity value ranges from (10.9-125.8). To be noted: po. In a few lines:
(§1)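 Fasted (17-21 h) female white mice, 5-20 per double-blind test, dosed orally with compound suspended in 1% methylcellulose. 0.20 mL aqueous 0.01% phenyl-p-benzoquinone given i.p. 6 min before a 10-min observation for stretching/writhing. ED50 (dose protecting 50% of mice) calculated by the moving-average method.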

Test [4] deals with Mus musculus. Put plainly: Effective dose by mouse phenyl-p-benzoquinone writhing (PQW)assay after peroral administration; activity value ranges from (0.05-0.27). To be noted: po.
Test [5] concerns Mus musculus. Put plainly: Effective dose by mouse phenyl-p-benzoquinone writhing (PQW)assay after peroral administration; activity value ranges from (2.3-15.7). To be noted: po. The gist of the method: as §1
In test [6] the test system is Mus musculus. Put plainly: Effective dose by mouse phenyl-p-benzoquinone writhing (PQW)assay after peroral administration; activity value ranges from (22.9 - 118). To be noted: po. The gist of the method: as §1
Test [7] concerns Rattus norvegicus. The test is described as follows: Decrease in paw volume was evaluated at dose 10 mg/kg. The gist of the method: (§2)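 Male Lewis rats (130-150 g) got 0.1 mL adjuvant (heat-killed Mycobacterium butyricum, 5 mg/mL in mineral oil) subplantar in the right hind paw and were left 2 weeks. Groups of 10 matched for severity were dosed orally by gavage (PVA-acacia vehicle, 10 mL/kg) for 7 days. Uninjected left hind paw volume was read the next day. % decrease = (arthritic control − treated)/(arthritic − nonarthritic control) × 100; Student's t-test.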

In test [8] the test system is Mus musculus. Put plainly: Effective dose determined by mouse phenyl-p-benzoquinone writhing (PQW) assay after peroral administration. To be noted: po. In a few lines: as §1
For test [9], the system named is Mus musculus. The test is described as follows: Effective dose by mouse phenyl-p-benzoquinone writhing (PQW)assay after peroral administration; activity value ranges from (6.0 - 18.0). To be noted: po. The gist of the method: as §1
Test [10] concerns Rattus norvegicus. The test is described as follows: Decrease in paw volume by the effect of compound at a dose of 75 mg/kg, highest dose (75 mg/kg). The gist of the method: as §2
Test [11] deals with Mus musculus. The test is described as follows: Effective dose by mouse phenyl-p-benzoquinone writhing (PQW)assay after peroral administration; 5.3-45.9. To be noted: po.
For test [12], the system named is Mus musculus. Put plainly: Effective dose by mouse phenyl-p-benzoquinone writhing (PQW)assay after peroral administration; activity value ranges from (0.028-0.065). To be noted: po.
In test [13] the test system is Mus musculus. Put plainly: Effective dose by mouse phenyl-p-benzoquinone writhing (PQW)assay after peroral administration; activity value ranges from (8.6 - 78.6). To be noted: po. In a few lines:
as §1

For test [14], the system named is Mus musculus. The test is described as follows: Effective dose by mouse phenyl-p-benzoquinone writhing (PQW)assay after peroral administration; 16.6-69.5. To be noted: po.

For the compound `O=S(=O)(c1nc(-c2ccc(F)cc2)c(-c2ccccc2)[nH]1)C(F)(F)C(F)F`, the median effective dose (ED50) turned out to be 0.86 mg/kg in test [1] and 0.03 mg/kg in test [2].
Regarding `COc1ccc(-c2nc([S+]([O-])C(F)(F)F)[nH]c2-c2ccc(OC)cc2)cc1` (stereo unspecified), the results for the ED50 in [3] and in test [2] were 37 mg/kg and 3 mg/kg, respectively.
In the case of `COc1ccc(-c2[nH]c(S(=O)(=O)C(F)(F)F)nc2-c2ccc(F)cc2)cc1`, the 50% effect level in [4] (ED50) was put at a dose of 0.12 mg/kg.
Turning to `O=S(=O)(c1nc(-c2ccccc2)c(-c2ccccc2)[nH]1)C(F)F`, the median effective dose (ED50) in test [5] is 6 mg/kg.
Turning to `[O-][S+](c1nc(-c2ccc(Cl)c(Cl)c2)c(-c2ccccc2)[nH]1)C(F)(F)C(F)F` (stereo unspecified), the results for the ED50 in [6] and in test [2] were 52 mg/kg and 0.45 mg/kg, respectively.
On to `CCOc1ccc(-c2[nH]c(SC(F)(F)C(F)F)nc2-c2ccccc2)cc1`, for which, in test [7], the Decrease was 32%. Also, in [8], the 50% effective dose (ED50) is over 130 mg/kg.
Take `O=S(=O)(CC(F)(F)F)c1nc(-c2ccccc2)c(-c2ccccc2)[nH]1`: the figures for the 50% effective dose (ED50) in test [2] and in [9] were 15 mg/kg and 10.4 mg/kg, respectively.
`CC[S+]([O-])c1nc(-c2ccccc2)c(-c2ccccc2)[nH]1` (stereo unspecified) yielded a Decrease in [10] of 44%. Further, the 50% effective dose (ED50) in test [8] was over 130 mg/kg.
Consider `Fc1ccc(-c2nc(SC(F)(F)F)[nH]c2-c2ccc(F)cc2)cc1`, for which the figures for the ED50 in test [11] and in [2] were 15.6 mg/kg and 0.035 mg/kg, respectively.
`COc1ccc(-c2nc(S(=O)(=O)C(F)(F)F)[nH]c2-c2ccc(OC)cc2)cc1` showed an ED50 in test [12] of 0.043 mg/kg.
For the compound `COc1ccc(-c2nc(S(=O)(=O)CC(C)=O)[nH]c2-c2ccc(OC)cc2)cc1`, the 50% effective dose (ED50) in test [13] worked out at 26 mg/kg; in [2], 20 mg/kg.
Take `CN(C)c1ccc(-c2[nH]c(SC(F)(F)C(F)F)nc2-c2ccccc2)cc1`: the results for the 50% effective dose (ED50) in test [2] and in test [14] were 3 mg/kg and 34 mg/kg, respectively.

A word on the ED50: it is the dose at which the effect has come halfway, by size or by number of responders.
